Results from ChEMBL document CHEMBL3774381, “Discovery of Novel and Orally Bioavailable Inhibitors of PI3 Kinase Based on Indazole Substituted Morpholino-Triazines” (ACS Med Chem Lett, 2015).

What was measured:
[1] = target: Phosphatidylinositol 4,5-bisphosphate 3-kinase catalytic subunit alpha isoform (Homo sapiens, UniProt P42336); test: Inhibition of human recombinant PI3K-alpha using phosphatidylinositol biphosphate as substrate preincubated for 15 mins followed by substrate addition measured after 60 mins by HTRF assay
Phosphatidylinositol 4,5-bisphosphate 3-kinase catalytic subunit alpha isoform, sequence (P42336 whole entry, canonical isoform): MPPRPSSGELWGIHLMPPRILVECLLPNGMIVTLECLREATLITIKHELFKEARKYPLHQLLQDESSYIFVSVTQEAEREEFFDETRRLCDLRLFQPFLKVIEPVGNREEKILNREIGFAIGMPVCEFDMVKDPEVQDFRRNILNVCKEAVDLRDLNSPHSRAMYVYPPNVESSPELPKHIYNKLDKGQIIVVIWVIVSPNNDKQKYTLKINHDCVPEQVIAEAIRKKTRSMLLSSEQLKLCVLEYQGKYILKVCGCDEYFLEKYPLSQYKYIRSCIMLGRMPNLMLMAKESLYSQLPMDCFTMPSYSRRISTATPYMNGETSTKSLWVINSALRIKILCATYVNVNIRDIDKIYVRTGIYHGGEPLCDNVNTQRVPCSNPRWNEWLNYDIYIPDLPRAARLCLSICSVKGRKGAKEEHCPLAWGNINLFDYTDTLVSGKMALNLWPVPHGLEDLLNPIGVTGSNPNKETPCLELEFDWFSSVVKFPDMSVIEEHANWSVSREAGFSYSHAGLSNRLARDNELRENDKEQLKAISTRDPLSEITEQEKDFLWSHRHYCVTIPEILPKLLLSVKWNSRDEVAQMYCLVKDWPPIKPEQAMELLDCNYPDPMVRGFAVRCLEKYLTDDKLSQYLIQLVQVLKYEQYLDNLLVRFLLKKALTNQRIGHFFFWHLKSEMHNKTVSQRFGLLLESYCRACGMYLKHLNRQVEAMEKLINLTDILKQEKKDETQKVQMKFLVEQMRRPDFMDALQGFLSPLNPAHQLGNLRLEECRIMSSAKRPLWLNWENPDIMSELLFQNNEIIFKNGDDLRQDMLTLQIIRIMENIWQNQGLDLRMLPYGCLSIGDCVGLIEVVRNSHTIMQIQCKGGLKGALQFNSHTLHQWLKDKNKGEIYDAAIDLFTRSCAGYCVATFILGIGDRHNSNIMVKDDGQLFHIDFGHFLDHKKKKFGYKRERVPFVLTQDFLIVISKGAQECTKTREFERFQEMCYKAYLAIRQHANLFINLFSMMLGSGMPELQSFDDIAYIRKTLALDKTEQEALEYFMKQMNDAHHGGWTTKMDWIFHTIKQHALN

[2] = tested on: A2780; test: Antiproliferative activity against human A2780 cells assessed as reduction in cell viability after 48 hrs by MTT assay; type: functional, cell-based; details: A2780, 48 h
Summary of the method: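 Cellular EC50 was determined in the A2780 ovarian cancer line, with a coefficient of variation below 5%.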

[3] = target: T1, Cytochrome P450 2C19 (Homo sapiens, UniProt P33261); test: Inhibition of CYP2C19 (unknown origin) at 10 uM; type: ADME
T1 sequence (P33261 whole entry): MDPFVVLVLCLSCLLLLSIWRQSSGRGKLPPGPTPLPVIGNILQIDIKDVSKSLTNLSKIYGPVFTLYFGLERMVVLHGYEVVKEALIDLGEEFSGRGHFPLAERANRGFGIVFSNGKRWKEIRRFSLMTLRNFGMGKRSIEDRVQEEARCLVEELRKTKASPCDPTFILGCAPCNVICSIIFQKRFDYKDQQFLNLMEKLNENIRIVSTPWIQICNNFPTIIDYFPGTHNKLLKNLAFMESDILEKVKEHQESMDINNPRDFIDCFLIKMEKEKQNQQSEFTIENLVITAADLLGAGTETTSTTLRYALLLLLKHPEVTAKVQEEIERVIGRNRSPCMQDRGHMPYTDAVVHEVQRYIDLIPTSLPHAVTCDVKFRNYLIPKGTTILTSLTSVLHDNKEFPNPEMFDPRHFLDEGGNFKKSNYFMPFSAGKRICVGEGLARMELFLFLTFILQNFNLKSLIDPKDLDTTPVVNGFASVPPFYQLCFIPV
Summary of the method: (§1)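 Inhibition of CYP3A4, CYP2C19 and CYP2D6 activity was screened with test compound at 10 μM.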

[4] = Metabolic stability in mouse liver microsomes assessed as parent compound remaining at 10 uM after 2 hrs by HPLC analysis in presence of NADPH; type: ADME; details: read-out: Stability
Summary of the method: (§2)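 Compound was incubated with isolated human, dog or mouse liver microsomes for 2 h. Parent concentration was followed by HPLC at 0, 0.5, 1 and 2 h, and the 2 h value is reported as remaining parent.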

[5] = target: T2, Cytochrome P450 3A4 (Homo sapiens, UniProt P08684); test: Inhibition of CYP3A4 (unknown origin); type: ADME
T2 sequence (P08684 whole entry): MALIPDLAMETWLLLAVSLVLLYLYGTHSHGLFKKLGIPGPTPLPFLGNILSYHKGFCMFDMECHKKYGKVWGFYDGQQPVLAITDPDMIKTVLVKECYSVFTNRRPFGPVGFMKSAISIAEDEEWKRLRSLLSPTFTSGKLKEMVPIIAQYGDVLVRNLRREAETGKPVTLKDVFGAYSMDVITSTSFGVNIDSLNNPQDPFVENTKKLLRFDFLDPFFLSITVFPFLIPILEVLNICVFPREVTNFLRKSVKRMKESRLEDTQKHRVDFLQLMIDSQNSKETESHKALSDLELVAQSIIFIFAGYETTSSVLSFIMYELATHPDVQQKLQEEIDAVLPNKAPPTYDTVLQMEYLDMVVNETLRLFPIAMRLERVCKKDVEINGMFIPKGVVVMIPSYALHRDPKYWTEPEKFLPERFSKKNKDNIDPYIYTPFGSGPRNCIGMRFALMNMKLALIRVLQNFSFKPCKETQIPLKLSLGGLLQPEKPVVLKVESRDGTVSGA

[6] = Metabolic stability in human liver microsomes assessed as parent compound remaining at 10 uM after 2 hrs by HPLC analysis in presence of NADPH; type: ADME; details: read-out: Stability; summary of the method: as §2
[7] = target: T1, Cytochrome P450 2C19; test: Inhibition of CYP2C19 (unknown origin); type: ADME; summary of the method: as §1
[8] = target: T3, Cytochrome P450 2D6 (Homo sapiens, UniProt P10635); test: Inhibition of CYP2D6 (unknown origin); type: ADME; summary of the method: as §1
T3 sequence (P10635 whole entry): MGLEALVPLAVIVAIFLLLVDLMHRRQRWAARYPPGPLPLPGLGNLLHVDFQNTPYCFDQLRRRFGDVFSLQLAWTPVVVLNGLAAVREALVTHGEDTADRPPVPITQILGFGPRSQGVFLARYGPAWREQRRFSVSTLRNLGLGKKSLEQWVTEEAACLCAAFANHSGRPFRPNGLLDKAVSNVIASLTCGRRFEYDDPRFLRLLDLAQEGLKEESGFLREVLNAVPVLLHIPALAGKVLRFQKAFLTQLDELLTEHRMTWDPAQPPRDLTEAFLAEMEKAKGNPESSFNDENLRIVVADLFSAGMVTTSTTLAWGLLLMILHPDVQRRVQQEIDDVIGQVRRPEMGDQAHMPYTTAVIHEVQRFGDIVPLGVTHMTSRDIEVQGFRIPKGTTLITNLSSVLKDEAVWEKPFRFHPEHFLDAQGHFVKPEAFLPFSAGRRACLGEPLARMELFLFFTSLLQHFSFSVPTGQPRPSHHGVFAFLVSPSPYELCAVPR

[9] = target: T3, Cytochrome P450 2D6; test: Inhibition of CYP2D6 (unknown origin) at 10 uM; type: ADME; summary of the method: as §1
[10] = target: T2, Cytochrome P450 3A4; test: Inhibition of CYP3A4 (unknown origin) at 10 uM; type: ADME; summary of the method: as §1
[11] = Metabolic stability in dog liver microsomes assessed as parent compound remaining at 10 uM after 2 hrs by HPLC analysis in presence of NADPH; type: ADME, Canis lupus familiaris; details: read-out: Stability; summary of the method: as §2
[12] = Cmax in Swiss mouse plasma at 10 mg/kg, po after 0.16 to 8 hrs by LC-MS analysis; type: ADME, organism-based; set-up: dose 10 mg/kg, route oral
Summary of the method: (§3)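 Single oral doses of 1, 3 and 10 mpk were given to mice in a dose-ranging study, with the 3 mpk screen run in Swiss mice. Plasma tmax, Cmax, AUC and elimination t1/2 were derived from each dose group.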

[13] = Tmax in Swiss mouse plasma at 10 mg/kg, po after 0.16 to 8 hrs by LC-MS analysis; type: ADME, organism-based; summary of the method: as §3
[14] = tested on: Mus musculus; test: Toxicity in Swiss mouse assessed as changes in body coat at 30 mg/kg, po bid for 5 days; type: organism-based; details: in vivo, 120 h
Summary of the method: (§4)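 Swiss mice were dosed orally at 30 mpk BID for 5 consecutive days. Body weight, body temperature (hyper- or hypothermia), body coat and level of physical activity were monitored throughout.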

[15] = tested on: Mus musculus; test: Toxicity in Swiss mouse assessed as hypothermia at 30 mg/kg, po bid for 5 days; type: organism-based; details: in vivo, 120 h; summary of the method: as §4
[16] = Cmax in Swiss mouse plasma at 3 mg/kg, po after 0.16 to 8 hrs by LC-MS analysis; type: ADME, organism-based; set-up: dose 3 mg/kg, route oral; summary of the method: as §3
[17] = Tmax in Swiss mouse plasma at 1 mg/kg, po after 0.16 to 8 hrs by LC-MS analysis; type: ADME, organism-based; summary of the method: as §3
[18] = AUC in Swiss mouse plasma at 1 mg/kg, po after 0.16 to 8 hrs by LC-MS analysis; type: ADME, organism-based; set-up: dose 1 mg/kg, time 0.16-8 hr, route oral
[19] = AUC in Swiss mouse plasma at 3 mg/kg, po after 0.16 to 8 hrs by LC-MS analysis; type: ADME, organism-based; set-up: time lower 0.16 hr, dose 3 mg/kg, time upper 8 hr, route oral; summary of the method: as §3
[20] = tested on: Mus musculus; test: Toxicity in Swiss mouse assessed as body weight loss at 30 mg/kg, po bid for 5 days; type: organism-based; details: in vivo, 120 h; summary of the method: as §4
[21] = tested on: Mus musculus; test: Toxicity in Swiss mouse assessed as hyperthermia at 30 mg/kg, po bid for 5 days; type: organism-based; details: in vivo, 120 h; summary of the method: as §4
[22] = Tmax in Swiss mouse plasma at 3 mg/kg, po after 0.16 to 8 hrs by LC-MS analysis; type: ADME, organism-based; summary of the method: as §3
[23] = Elimination half life in Swiss mouse plasma at 3 mg/kg, po after 0.16 to 8 hrs by LC-MS analysis; type: ADME, organism-based; details: read-out: beta t1/2 (converted); summary of the method: as §3
[24] = Elimination half life in Swiss mouse plasma at 1 mg/kg, po after 0.16 to 8 hrs by LC-MS analysis; type: ADME, organism-based; details: read-out: beta t1/2 (converted)
[25] = Cmax in Swiss mouse plasma at 1 mg/kg, po after 0.16 to 8 hrs by LC-MS analysis; type: ADME, organism-based; set-up: dose 1 mg/kg, route oral; summary of the method: as §3
[26] = tested on: Mus musculus; test: Toxicity in Swiss mouse assessed as reduced physical activity at 30 mg/kg, po bid for 5 days; type: organism-based; details: in vivo, 120 h; summary of the method: as §4
[27] = AUC in Swiss mouse plasma at 10 mg/kg, po after 0.16 to 8 hrs by LC-MS analysis; type: ADME, organism-based; set-up: dose 10 mg/kg, time 0.16-8 hr, route oral; summary of the method: as §3
[28] = Elimination half life in Swiss mouse plasma at 10 mg/kg, po after 0.16 to 8 hrs by LC-MS analysis; type: ADME, organism-based; details: read-out: beta t1/2 (converted); summary of the method: as §3

NC(=O)CNc1nc(-c2cccc(O)c2)nc(N2CCOCC2)n1
IC50 [1]: 740 nM

O=C1CCN(c2nc(-c3cccc4[nH]ncc34)nc(N3CCOCC3)n2)CCN1
IC50 [1]: 200 nM
EC50 [2]: 2640 nM

COC(=O)CNc1nc(-c2cccc(O)c2)nc(N2CCOCC2)n1
IC50 [1]: 1180 nM

CN(C)C(=O)c1cc(Oc2nc(-c3cccc4[nH]ncc34)nc(N3CCOCC3)n2)cs1
IC50 [1]: 100 nM
EC50 [2]: 1400 nM

Nc1cccc(-c2nc(NCC(=O)O)nc(N3CCOCC3)n2)c1
IC50 [1]: > 10000 nM

CN(C)C(=O)N1CCC(Oc2nc(-c3cccc4[nH]ncc34)nc(N3CCOCC3)n2)CC1
inhibition (INH) [3]: Not Active
remaining at 2 h, 10 µM [4]: 24.8%
IC50 [1]: 60 nM
IC50 [5]: > 15000 nM
remaining at 2 h, 10 µM [6]: 80.7%
EC50 [2]: 720 nM
IC50 [7]: > 10000 nM
IC50 [8]: > 10000 nM
inhibition (INH) [9]: Not Active
inhibition (INH) [10]: Not Active

NC(=O)c1cccc(Oc2nc(-c3cccc4[nH]ncc34)nc(N3CCOCC3)n2)c1
IC50 [1]: 270 nM
EC50 [2]: 3220 nM

O=C1CN(c2nc(-c3cccc4[nH]ncc34)nc(N3CCOCC3)n2)CCN1
IC50 [1]: 400 nM
EC50 [2]: 3970 nM

c1ccc(Nc2nc(-c3cccc4[nH]ncc34)nc(N3CCOCC3)n2)cc1
IC50 [1]: 800 nM
EC50 [2]: 3690 nM

CN(C)C(=O)CNc1nc(-c2cccc(O)c2)nc(N2CCOCC2)n1
IC50 [1]: 540 nM

CN(C)C(=O)CNc1nc(-c2cccc3c2CCC3O)nc(N2CCOCC2)n1 (stereo unspecified)
IC50 [1]: > 20000 nM

CN(C)C(=O)CNc1nc(-c2cncc(O)c2)nc(N2CCOCC2)n1
IC50 [1]: 1600 nM

NC(=O)c1cccc(Nc2nc(-c3cccc4[nH]ncc34)nc(N3CCOCC3)n2)c1
IC50 [1]: 80 nM
EC50 [2]: 820 nM

CN(C)C(=O)CCNc1nc(-c2cccc3[nH]ncc23)nc(N2CCOCC2)n1
IC50 [1]: 600 nM
EC50 [2]: 6380 nM

CN(C)C(=O)CNc1nc(-c2cccc3[nH]ncc23)nc(N2CCOCC2)n1
IC50 [1]: 1100 nM

CN(C)C(=O)c1sccc1Nc1nc(-c2cccc3[nH]ncc23)nc(N2CCOCC2)n1
IC50 [1]: 200 nM
EC50 [2]: 1900 nM

CNc1cccc(Nc2nc(-c3cccc4[nH]ncc34)nc(N3CCOCC3)n2)c1
EC50 [2]: 850 nM

CS(=O)(=O)N1CCN(C(=O)CNc2nc(-c3cccc(O)c3)nc(N3CCOCC3)n2)CC1
IC50 [1]: 1060 nM

CN(C)C(=O)CNc1nc(-c2cccc(C(N)=O)c2)nc(N2CCOCC2)n1
IC50 [1]: > 20000 nM

CN(CC(=O)O)c1nc(-c2cccc(O)c2)nc(N2CCOCC2)n1
IC50 [1]: 10000 nM

CN(C)C(=O)c1ccc(Oc2nc(-c3cccc4[nH]ncc34)nc(N3CCOCC3)n2)cc1
remaining at 2 h, 10 µM [11]: 83.8%
inhibition (INH) [3]: Not Active
Cmax [12]: 1800 nM
Tmax [13]: 2.33 h
Activity [14]: Non-toxic
Activity [15]: Non-toxic
Cmax [16]: 1240 nM
remaining at 2 h, 10 µM [4]: 45.6%
Tmax [17]: 1 h
IC50 [1]: 60 nM
IC50 [5]: > 15000 nM
remaining at 2 h, 10 µM [6]: 101%
EC50 [2]: 520 nM
AUC [18]: 2.12 µM·h
AUC [19]: 5.25 µM·h
Activity [20]: Non-toxic
Activity [21]: Non-toxic
IC50 [7]: > 10000 nM
Tmax [22]: 1 h
half-life [23]: 4.86 h
half-life [24]: 6.93 h
Cmax [25]: 360 nM
IC50 [8]: > 10000 nM
Activity [26]: Non-toxic
AUC [27]: 9.79 µM·h
half-life [28]: 6.87 h
inhibition (INH) [9]: Not Active
inhibition (INH) [10]: Not Active

COc1cccc(-c2nc(NCC(=O)O)nc(N3CCOCC3)n2)c1
IC50 [1]: > 20000 nM

Nc1nc(-c2cccc(O)c2)nc(N2CCOCC2)n1
IC50 [1]: 680 nM

CNC(=O)CNc1nc(-c2cccc(O)c2)nc(N2CCOCC2)n1
IC50 [1]: 730 nM

O=C(O)CNc1nc(-c2ccccc2)nc(N2CCOCC2)n1
IC50 [1]: > 20000 nM

CN(C)C(=O)[C@H]1CC[C@H](Oc2nc(-c3cccc4[nH]ncc34)nc(N3CCOCC3)n2)CC1
inhibition (INH) [3]: Not Active
remaining at 2 h, 10 µM [4]: 27.3%
IC50 [1]: 60 nM
IC50 [5]: > 15000 nM
remaining at 2 h, 10 µM [6]: 99%
EC50 [2]: 680 nM
IC50 [7]: > 10000 nM
IC50 [8]: > 10000 nM
inhibition (INH) [9]: Not Active
inhibition (INH) [10]: Not Active

CN(C)C(=O)c1cccc(Nc2nc(-c3cccc4[nH]ncc34)nc(N3CCOCC3)n2)c1
IC50 [1]: 60 nM
EC50 [2]: 800 nM
